From article PMC4475676 (Biochemistry, 2015)
Each block holds one substance with its values, some of them ahead of it.

How the values were obtained:
[1] = test system: peptide substrate; experiment: ZZ-exchange NMR catalytic efficiency; assay type: biochemical
How it was run: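 ZZ-exchange NMR used 1 mM 15N-labeled peptide with unlabeled enzyme, 20 μM at 0–20 °C or 1 μM at 30–45 °C. kex_eff came from time-dependent cross-peak build-up, with fit errors from a single experiment. Catalytic-Arg mutants used 100 μM protein at 30 °C with a 0.768 s mixing time. For these, the cis-peak to cross-peak intensity ratio stood in for turnover.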

[2] = test system: peptide substrate; experiment: NMR titration binding affinity
How it was run: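 500 μM 15N-labeled wild-type or mutant protein titrated with 0, 0.1, 0.2, 0.5, 1 and 2 mM peptide. 15N HSQC recorded at 900 MHz. Shift changes of perturbed peaks were fit individually to a quadratic single-site binding equation. Peaks fitting with r² > 0.99 (fast exchange) were then fit globally for one KD per protein. Protein and peptide were in 50 mM Na2HPO4, 1 mM DTT, 1 mM EDTA, pH 6.5.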

[3] = denatures entirely; cited from earlier work
[4] = test system: GeoCyp; conditions: cited from earlier work
[5] = test system: CypA; conditions: cited from earlier work

Substance: CypA^R55A: CypA with mutation of the catalytic arginine Arg 55 to alanine
catalysis after mutation of catalytic arginine ([1]; 100 μM protein, 1 mM peptide, 30 °C): nearly, but not entirely, ablates catalysis

effect of swap mutation on peptide binding ([2]; relative to wild type, NMR titration): strengthened
Substance: CypA^A103R: CypA swap mutant, Ala 103 to Arg
effect of swap mutation on catalytic efficiency ([1]; relative to wild type, ZZ-exchange, 20 μM protein): less

temperature dependence of binding affinity for the peptide [2]: highly temperature-dependent
Substance: CypA^WT: prototypical human cyclophilin A, mesophilic peptidyl-prolyl isomerase
turnover at 45 °C compared between CypA and GeoCyp ([1]; 45 °C, 1 μM protein, 1 mM peptide): comparable rate
Tm / denaturation temperature [3]: 51 °C

Substance: GSFGPDLRAGD [peptide substrate]
isomerization of G-P peptide bond by GeoCyp [4]: readily isomerized
isomerization of G-P peptide bond by CypA [5]: readily isomerized
